STAT3 activator = IL-6 driven STAT3 reporter potentiators, primary screen, U3A cells, luciferase, luminescence, MLSCN library; activation (% of control), % at 5.6 µM; 0.91% of 190,000 active; IL-6 STAT3-luciferase reporter; 100% = signal with IL-6 EC80 alone;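 active means activation above the screen-wide mean of compound activation plus 3 SD, cut at about 130% in these data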
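Test system: human U3A cells carrying STAT3-luciferase construct; control set: IL-6-only wells as 100% reference; timing: compound pre-incubation 1 h before IL-6, then 6 h stimulation at 37 °C; also added: IL-6 stimulus at 33 ng/mL final; evaluation: % activation versus median of IL-6-stimulated wells; detection: reporter luminescence signal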
AHR activator = AHR activators, primary screen, cell-based, luminescence, luciferase reporter, human; activation, % at 5 µM; Aryl hydrocarbon receptor (Homo sapiens), P35869; 2.5% of 320,000 active; AHR-responsive luciferase reporter cells; in the data active means activation above about 47%
Target sequence (P35869 whole entry, looked up): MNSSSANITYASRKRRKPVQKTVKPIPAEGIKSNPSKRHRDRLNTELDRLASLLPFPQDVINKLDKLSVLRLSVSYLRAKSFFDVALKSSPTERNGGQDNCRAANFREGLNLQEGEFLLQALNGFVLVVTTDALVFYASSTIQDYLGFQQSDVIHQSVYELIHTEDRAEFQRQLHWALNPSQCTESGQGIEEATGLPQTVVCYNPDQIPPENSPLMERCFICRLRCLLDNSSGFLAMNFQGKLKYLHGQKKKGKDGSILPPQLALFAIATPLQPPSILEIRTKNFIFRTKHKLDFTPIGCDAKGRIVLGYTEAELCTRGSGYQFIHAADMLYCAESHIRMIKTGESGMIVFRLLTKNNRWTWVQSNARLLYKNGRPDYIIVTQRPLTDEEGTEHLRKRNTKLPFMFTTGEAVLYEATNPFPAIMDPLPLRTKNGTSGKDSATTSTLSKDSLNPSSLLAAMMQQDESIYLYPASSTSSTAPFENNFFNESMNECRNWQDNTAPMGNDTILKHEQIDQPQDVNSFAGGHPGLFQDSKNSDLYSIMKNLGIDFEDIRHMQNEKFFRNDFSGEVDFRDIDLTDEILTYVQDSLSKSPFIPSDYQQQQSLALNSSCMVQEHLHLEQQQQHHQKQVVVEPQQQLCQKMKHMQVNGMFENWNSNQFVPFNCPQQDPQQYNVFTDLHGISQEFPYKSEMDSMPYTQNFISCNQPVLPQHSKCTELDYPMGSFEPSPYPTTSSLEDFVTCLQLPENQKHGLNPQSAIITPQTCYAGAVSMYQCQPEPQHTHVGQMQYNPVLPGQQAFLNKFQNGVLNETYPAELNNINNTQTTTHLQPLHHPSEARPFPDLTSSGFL
Thrombin inh = human alpha-thrombin inhibitors, primary screen, counter-screen for coagulation protease inhibitor project, biochemical, 1536-well, fluorogenic AMC substrate | Prothrombin (Homo sapiens), P00734 | Boc-VPR-AMC fluorogenic substrate cleavage | inhibition, % at 5 µM | 0.26% of 220,000 active | AID 1046, 2008;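 active means inhibition at or above 40%; inactive means inhibition below 40%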
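Material: human alpha-thrombin protein. Incubation: reaction at ambient temperature. Technique: fluorescence of released AMC, ex 355 nm, em 460 nm. Control set: no-compound enzyme wells and no-enzyme blanks. Also added: Boc-VPR-AMC substrate, 15 µM final. Buffer or medium: pH 7.5 Tris (50 mM) with NaCl 150 mM, Tween 20 0.05%.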
FXIIa inh 1536 = human FXIIa protease inhibitors, primary screen, biochemical, 1536-well; purified FXIIa, Boc-QGR-AMC fluorogenic substrate, 2 h; 0.3% of 220,000 active; inhibition, % at 5 µM; Coagulation factor XII (Homo sapiens), P00748; in the data active means inhibition above about 40%
hK5 inh = human KLK5 protease inhibitors, primary screen, biochemical, 1536-well; recombinant hK5, fluorogenic AMC substrate cleavage; inhibition, % at 5 µM; 0.59% of 210,000 active;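 active means inhibition of 40% or more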
FXIa inh 1536 = human FXIa protease inhibitors, primary screen, biochemical, 1536-well | inhibition, % at 5 µM | 0.14% of 220,000 active | Coagulation factor XI (Homo sapiens), P03951 | purified FXIa, Boc-Glu-Ala-Arg-AMC fluorogenic substrate;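 active means inhibition of at least 40%; inactive means inhibition below 40%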;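 further: fluorescence of freed AMC excited at 355 nm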
Each line names hits and unclear results; the compound was inactive in the other large screens. In the library only some 3.5% were active in any assay of this set; here they are far more common.

O=C(CC1Nc2ccccc2NC1=O)c1ccccc1 (stereo unspecified)	AHR activator 78
Cc1ccc(CS/C(Nc2ccccc2C)=C(\C#N)C(N)=O)c(C)c1	none
CC1=NN(c2nc(-c3ccc(Cl)cc3)cs2)C(=O)C1	none
CC(=O)c1ccc(N2CCN(S(=O)(=O)c3cc4[nH]c(=O)c(=O)[nH]c4cc3C)CC2)cc1	AHR activator 47 (no result: STAT3 activator, Thrombin inh, FXIIa inh 1536, hK5 inh, FXIa inh 1536)
O=C(C1CCN(S(=O)(=O)c2ccccc2F)CC1)N1CCc2ccccc2C1	none
COc1ccc(/C=N\NC(=O)c2cccc(F)c2)cc1COc1ccccc1	AHR activator 63.9 (no result: STAT3 activator, Thrombin inh, FXIIa inh 1536, hK5 inh, FXIa inh 1536)
O=[N+]([O-])c1ccccc1CN1CCN(Cc2c[nH]c3ccccc23)CC1	STAT3 activator 135
CCCCc1nc2sc3c(=O)n(N)cnc3c2c2c1CCC2	none
COc1ccc(NC(=O)c2ccc3[nH]c(=O)c(=O)[nH]c3c2)c(OC)c1	none (no result: STAT3 activator, Thrombin inh, FXIIa inh 1536, hK5 inh, FXIa inh 1536)
COc1ccc([N+](=O)[O-])cc1C(=O)Nc1ccc(Cc2ccncc2)cc1	AHR activator 72.0
Nc1ncnc(Nc2ccc(F)c(Cl)c2)n1	none (no result: STAT3 activator)
C=CCSc1nc(C)cc(/C=C\c2ccccc2)c1C#N	none
Clc1ccc(-c2cc(COc3ccc4ccccc4c3)no2)cc1	none
C#CCOCCOCCOCCNc1nc(N2CCN(C(=O)C([C@@H](C)CC)n3cc(C(N)CO)nn3)CC2)nc(N2CCN(C(=O)[C@H](CCC(=O)O)n3cc(C(N)[C@H](C)CC)nn3)CC2)n1 (stereo partly specified)	none (no result: STAT3 activator, AHR activator)
CC(Oc1ccc(F)cc1)C(=O)Nc1ccccc1N1CCCCC1 (stereo unspecified)	none (no result: STAT3 activator, Thrombin inh, FXIIa inh 1536, hK5 inh, FXIa inh 1536)
N#CC1=C(N)N2C(=C(C#N)C1c1ccccc1)Sc1ccccc12 (stereo unspecified)	AHR activator 88.4
COc1cc(NC(=O)c2cccs2)c(OC)cc1NC(=O)CCC(=O)Nc1ccc2ncccc2c1	hK5 inh 53.8 (no result: AHR activator)
Cc1ccc2c(c1)sc(-c1ccc(N(C)C)cc1)[n+]2C	none (no result: STAT3 activator, Thrombin inh, FXIIa inh 1536, hK5 inh, FXIa inh 1536)
O=C(Oc1ccc2c3c(c(=O)oc2c1)CCC3)c1ccco1	FXIIa inh 1536 71
Cc1cc2nc(-c3ccc(SCC(=O)NC(C)C)nc3)[nH]c2cc1C	AHR activator 78
CSc1nncn1/N=C/c1ccc2c(c1)OCO2	AHR activator 51
CCc1ccccc1NC1Nc2cc(C)nn2S1 (stereo unspecified)	none
CC(C)CN(/C=N/c1sc2c(c1C#N)CCCCC2)CC(C)C	none
Cc1cc(C)cc(NC(=O)c2sc3nc(C)cc(C)c3c2N)c1	none (no result: STAT3 activator, Thrombin inh, FXIIa inh 1536, hK5 inh, FXIa inh 1536)
COc1ccc(-n2cc(-c3ccccc3)[nH]c2=S)cc1	AHR activator 55
COc1ccc(CN=Cc2[nH]c3ccc(Br)c(Cl)c3c2O)cc1	AHR activator 57
COc1cc(/C=N/NC(=O)c2cc3ccccc3[nH]2)ccc1O	AHR activator 53 (no result: STAT3 activator, Thrombin inh, FXIIa inh 1536, hK5 inh, FXIa inh 1536)
COc1ccc(Cl)cc1N(C(C)=O)c1nc(C)cc(C)c1C#N	AHR activator 54.2 (no result: STAT3 activator, Thrombin inh, FXIIa inh 1536, hK5 inh, FXIa inh 1536)
CN(CC(=O)Nc1ccccc1Br)C(=O)c1ccccc1-c1nc2ccccc2s1	none (no result: STAT3 activator, Thrombin inh, FXIIa inh 1536, hK5 inh, FXIa inh 1536)
Cc1cc(O)cc2c1C(c1ccc(F)cc1)CC1(CC(C)(C)NC(=S)N1)O2 (stereo unspecified)	none
CC(C)Oc1ccc(CN2CCC(n3nccc3NC(=O)C3CC3)CC2)cc1	none (no result: STAT3 activator, Thrombin inh, FXIIa inh 1536, hK5 inh, FXIa inh 1536)
Cc1nn2c(-c3ccccn3)ccnc2c1Cl	none
COc1ccc2ncc(S(=O)(=O)c3ccccc3)c(N3CCN(c4ccccc4)CC3)c2c1	none
COc1cccc(Nc2nc3ccccc3n3nnnc23)c1	none
CCOc1ccc(N(C)S(=O)(=O)c2ccc3[nH]cc(C(=O)NCC4CCCO4)c(=O)c3c2)cc1 (stereo unspecified)	AHR activator 56
CC(=O)Oc1c(Br)cc(N(C(C)=O)S(=O)(=O)c2ccccc2)c2ccccc12	AHR activator 48 (no result: STAT3 activator, Thrombin inh, FXIIa inh 1536, hK5 inh, FXIa inh 1536)
O=C(CNc1cccc2ccccc12)N/N=C/c1ccc([N+](=O)[O-])o1	AHR activator 65
COc1cc(NC(=S)Nc2ccccn2)cc(OC)c1	AHR activator 74
Cn1cc(/C=N/NC(=O)COc2ccccc2[N+](=O)[O-])c2ccccc21	AHR activator 58
Cc1noc(NS(=O)(=O)c2ccc(NC(=O)NC(C)(C(F)(F)F)C(F)(F)F)cc2)c1C	none (no result: STAT3 activator, Thrombin inh, FXIIa inh 1536, hK5 inh, FXIa inh 1536)
CC(C)(C)c1ccc(C(=O)Nc2ccc(NC(=O)c3ccco3)cc2)cc1	hK5 inh 99
COC(=O)c1[nH]c2ccc(C)cc2c1NC(=O)Oc1ccccc1	AHR activator 54
O=C(O)Cc1ccccc1C(=O)O	Thrombin inh 44
COc1cc(NC(=O)C/C(C)=N/NC(=O)c2cccs2)c(OC)cc1Cl	AHR activator 63.9
COc1cccc(-n2c(SCC(=O)N3CCCCC3)nc3c([nH]c4ccccc43)c2=O)c1	none (no result: STAT3 activator)
Cc1ccc2nc(SCC(=O)Nc3cccc(S(N)(=O)=O)c3)[nH]c2c1	hK5 inh 93 (no result: STAT3 activator)
COCc1c(C(=O)Nc2ccc(Cl)cc2F)oc2ccccc12	AHR activator 71
COc1ccc(OC)c(C(=O)NC(CC(N)=O)c2ccc(N3CCN(c4ccccn4)CC3)c([N+](=O)[O-])c2)c1 (stereo unspecified)	none (no result: STAT3 activator, Thrombin inh, FXIIa inh 1536, hK5 inh, FXIa inh 1536)
Cn1c(-c2c(N)n(CCc3ccccc3)c3nc4ccccc4nc23)nc2ccccc21	none
Nc1nc(SCc2ccc(Cl)cc2Cl)nc2nc3c(cc12)CCCC3	none
Cc1cc(C)nc(SCCS(=O)(=O)Cc2ccccc2)n1	hK5 inh 114.9

Source: PubChem BioAssay (several laboratories)
